Laboratory results as given in ChEMBL document CHEMBL1649560, “Beta-lactamase-mediated beta-lactam resistance in Campylobacter species: prevalence of Cj0299 (bla OXA-61) and evidence for a novel beta-Lactamase in C. jejuni” (2009).
≈ marks a conversion by molar mass, not a printed value.

How the values were obtained:
Type in all cases: functional
Campylobacter coli [1] = assay: Antibacterial activity against Campylobacter coli by NCCLS agar doubling dilution method
How it was run: (§1)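 MICs by agar doubling dilution following the NCCLS (CLSI) Campylobacter Working Group procedure, applied to ampicillin- and amoxicillin-resistant isolates from UK chicken flocks (2000–2006). C. jejuni NCTC 11168 and C. coli NCTC 11366 served as control strains. Resistance was called at an ampicillin cutoff of 8 μg/ml. Other agents were judged against Enterobacteriaceae guidelines (BSAC, CLSI).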

Campylobacter jejuni [2] = assay: Antibacterial activity against Campylobacter jejuni by NCCLS agar doubling dilution method; how it was run: as §1
Campylobacter jejuni [3] = assay: Antibacterial activity against bla gene-negative and nitrocefin reaction-positive beta-lactamase harboring Campylobacter jejuni isolate P854 by NCCLS agar doubling dilution method
How it was run: (§2)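 MICs of β-lactams by agar doubling dilution following the NCCLS (CLSI) Campylobacter Working Group procedure, with C. jejuni NCTC 11168 and C. coli NCTC 11366 as controls. Isolates were from UK poultry flocks. β-Lactamase status was set by Cj0299 PCR (281-bp amplimer) and by a nitrocefin colour change of sonicated lysate within 5 min, or within 30 min on repeat.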

Campylobacter jejuni [4] = assay: Antibacterial activity against bla gene-positive and nitrocefin reaction-positive beta-lactamase harboring Campylobacter jejuni isolate P338 by NCCLS agar doubling dilution method
How it was run: (§3)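 MICs by agar doubling dilution per the NCCLS (now CLSI) Campylobacter Working Group method. Isolates came from UK chicken flocks (feces, ceca or farm environment), 2000–2006. C. jejuni NCTC 11168 and C. coli NCTC 11366 served as control strains. The ampicillin resistance cutoff was 8 μg/ml; BSAC/CLSI Enterobacteriaceae guidelines were used for other agents.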

Campylobacter jejuni [5] = assay: Antibacterial activity against bla gene-positive and nitrocefin reaction-positive beta-lactamase harboring Campylobacter jejuni isolate P285 by NCCLS agar doubling dilution method; how it was run: as §3
Campylobacter jejuni [6] = assay: Antibacterial activity against bla gene-positive and nitrocefin reaction-positive beta-lactamase harboring Campylobacter jejuni isolate P305 by NCCLS agar doubling dilution method; how it was run: as §3
Campylobacter jejuni [7] = assay: Antibacterial activity against Campylobacter jejuni isolate P338 harboring blaOXA-61::cat gene by NCCLS agar doubling dilution method
How it was run: (§4)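 Agar doubling dilution MICs (NCCLS/CLSI Campylobacter Working Group method) against Cj0299-inactivated mutants. Mutants were made by transforming the C. jejuni isolate with pCI and selecting on Mueller-Hinton agar with 10 μg/ml chloramphenicol for 3–5 days. Chromosomal insertion was confirmed by PCR with Cj0299 and cat primers.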

Campylobacter jejuni [8] = assay: Antibacterial activity against bla gene-positive and nitrocefin reaction-positive beta-lactamase harboring Campylobacter jejuni isolate P316 by NCCLS agar doubling dilution method; how it was run: as §3
Campylobacter jejuni [9] = assay: Antibacterial activity against bla gene-positive and nitrocefin reaction-positive beta-lactamase harboring Campylobacter jejuni isolate P1730 by NCCLS agar doubling dilution method; how it was run: as §3
Campylobacter jejuni [10] = assay: Antibacterial activity against bla gene-positive and nitrocefin reaction-positive beta-lactamase harboring Campylobacter jejuni isolate P1093 by NCCLS agar doubling dilution method; how it was run: as §2
Campylobacter jejuni [11] = assay: Antibacterial activity against bla gene-positive and nitrocefin reaction-positive beta-lactamase harboring Campylobacter jejuni isolate P1650 by NCCLS agar doubling dilution method; how it was run: as §2
Campylobacter jejuni [12] = assay: Antibacterial activity against bla gene-negative and nitrocefin reaction-negative beta-lactamase harboring Campylobacter jejuni isolate P1962 by NCCLS agar doubling dilution method; how it was run: as §2
Campylobacter jejuni [13] = assay: Antibacterial activity against Campylobacter jejuni isolate P270 harboring blaOXA-61::cat gene by NCCLS agar doubling dilution method
Campylobacter jejuni [14] = assay: Antibacterial activity against bla gene-positive and nitrocefin reaction-negative beta-lactamase harboring Campylobacter jejuni isolate P1698 by NCCLS agar doubling dilution method; how it was run: as §2
Campylobacter coli [15] = assay: Antibacterial activity against bla gene-positive and nitrocefin reaction-positive beta-lactamase harboring Campylobacter coli isolate P321 by NCCLS agar doubling dilution method; how it was run: as §2
Campylobacter coli [16] = assay: Antibacterial activity against bla-positive and beta-lactamase-weakly positive Campylobacter coli isolate P1627 by NCCLS agar doubling dilution method; how it was run: as §3
Campylobacter jejuni [17] = assay: Antibacterial activity against bla gene-positive and nitrocefin reaction-positive beta-lactamase harboring Campylobacter jejuni isolate P286 by NCCLS agar doubling dilution method; how it was run: as §3
Campylobacter jejuni [18] = assay: Antibacterial activity against Campylobacter jejuni isolate P1093 harboring blaOXA-61::cat gene by NCCLS agar doubling dilution method; how it was run: as §4
Campylobacter jejuni [19] = assay: Antibacterial activity against bla gene-positive and nitrocefin reaction-positive beta-lactamase harboring Campylobacter jejuni isolate P790 by NCCLS agar doubling dilution method; how it was run: as §3
Campylobacter jejuni [20] = assay: Antibacterial activity against bla gene-negative and nitrocefin reaction-negative beta-lactamase harboring Campylobacter jejuni isolate P835 by NCCLS agar doubling dilution method; how it was run: as §2
Campylobacter jejuni [21] = assay: Antibacterial activity against bla gene-positive and nitrocefin reaction-negative beta-lactamase harboring Campylobacter jejuni isolate P1699 by NCCLS agar doubling dilution method; how it was run: as §2
Campylobacter jejuni [22] = assay: Antibacterial activity against bla gene-positive and nitrocefin reaction-negative beta-lactamase harboring Campylobacter jejuni NCTC 11168 by NCCLS agar doubling dilution method; how it was run: as §2
Campylobacter jejuni [23] = assay: Antibacterial activity against bla gene-negative and nitrocefin reaction-negative beta-lactamase harboring Campylobacter jejuni isolate P850 by NCCLS agar doubling dilution method; how it was run: as §2
Campylobacter jejuni [24] = assay: Antibacterial activity against bla gene-positive and nitrocefin reaction-positive beta-lactamase harboring Campylobacter jejuni isolate P1618 by NCCLS agar doubling dilution method; how it was run: as §2
Campylobacter coli [25] = assay: Antibacterial activity against bla gene-positive and nitrocefin reaction-positive beta-lactamase harboring Campylobacter coli isolate P1826 by NCCLS agar doubling dilution method; how it was run: as §2
Campylobacter jejuni [26] = assay: Antibacterial activity against bla gene-negative and nitrocefin reaction-positive beta-lactamase harboring Campylobacter jejuni isolate P843 by NCCLS agar doubling dilution method; how it was run: as §2

SMILES | MIC50 (Campylobacter coli [1]) | MIC90 (Campylobacter coli [1]) | MIC50 (Campylobacter jejuni [2]) | MIC90 (Campylobacter jejuni [2]) | MIC (Campylobacter jejuni [3]) | MIC (Campylobacter jejuni [4]) | MIC (Campylobacter jejuni [5]) | MIC (Campylobacter jejuni [6]) | MIC (Campylobacter jejuni [7]) | MIC (Campylobacter jejuni [8]) | MIC (Campylobacter jejuni [9]) | MIC (Campylobacter jejuni [10]) | MIC (Campylobacter jejuni [11]) | MIC (Campylobacter jejuni [12]) | MIC (Campylobacter jejuni [13]) | MIC (Campylobacter jejuni [14]) | MIC (Campylobacter coli [15]) | MIC (Campylobacter coli [16]) | MIC (Campylobacter jejuni [17]) | MIC (Campylobacter jejuni [18]) | other results
CC(=O)OCC1=C(C(=O)O)N2C(=O)[C@@H](NC(=O)Cc3cccs3)[C@H]2SC1 [CEPHALOTHIN] | 256 µg/mL (≈ 646 µM) | > 256 µg/mL | > 256 µg/mL | > 256 µg/mL |  |  |  |  |  |  |  |  |  |  |  |  |  |  |  |  | 
Cc1onc(-c2ccccc2Cl)c1C(=O)N[C@@H]1C(=O)N2[C@@H]1SC(C)(C)[C@@H]2C(=O)O [CLOXACILLIN] | 256 µg/mL (≈ 587 µM) | > 256 µg/mL | 256 µg/mL (≈ 587 µM) | > 256 µg/mL | 256 µg/mL (≈ 587 µM) | 128 µg/mL (≈ 294 µM) | 256 µg/mL (≈ 587 µM) | 256 µg/mL (≈ 587 µM) | 128 µg/mL (≈ 294 µM) | 256 µg/mL (≈ 587 µM) | 256 µg/mL (≈ 587 µM) | 512 µg/mL (≈ 1170 µM) | 256 µg/mL (≈ 587 µM) | 256 µg/mL (≈ 587 µM) | 128 µg/mL (≈ 294 µM) | 128 µg/mL (≈ 294 µM) | 256 µg/mL (≈ 587 µM) | 256 µg/mL (≈ 587 µM) | 256 µg/mL (≈ 587 µM) | 256 µg/mL (≈ 587 µM) | MIC (Campylobacter coli [1]): 256 µg/mL (≈ 587 µM); MIC (Campylobacter jejuni [19]): > 256 µg/mL; MIC (Campylobacter jejuni [20]): 256 µg/mL (≈ 587 µM); MIC (Campylobacter jejuni [21]): 256 µg/mL (≈ 587 µM); MIC (Campylobacter jejuni [22]): 128 µg/mL (≈ 294 µM); MIC (Campylobacter jejuni [23]): 256 µg/mL (≈ 587 µM); MIC (Campylobacter jejuni [24]): 128 µg/mL (≈ 294 µM); MIC (Campylobacter coli [25]): 256 µg/mL (≈ 587 µM); MIC (Campylobacter jejuni [26]): > 256 µg/mL
CC1(C)S[C@@H]2[C@H](NC(=O)[C@H](C(=O)O)c3ccsc3)C(=O)N2[C@H]1C(=O)O [TICARCILLIN] | 64 µg/mL (≈ 166 µM) | 128 µg/mL (≈ 333 µM) | 64 µg/mL (≈ 166 µM) | 128 µg/mL (≈ 333 µM) | 128 µg/mL (≈ 333 µM) | 64 µg/mL (≈ 166 µM) | 64 µg/mL (≈ 166 µM) | 128 µg/mL (≈ 333 µM) | 4 µg/mL (≈ 10.4 µM) | 64 µg/mL (≈ 166 µM) | 32 µg/mL (≈ 83.2 µM) | 32 µg/mL (≈ 83.2 µM) | 64 µg/mL (≈ 166 µM) | < 4 µg/mL | 2 µg/mL (≈ 5.2 µM) | 64 µg/mL (≈ 166 µM) | 64 µg/mL (≈ 166 µM) | 64 µg/mL (≈ 166 µM) | 64 µg/mL (≈ 166 µM) | 8 µg/mL (≈ 20.8 µM) | MIC (Campylobacter jejuni [19]): 128 µg/mL (≈ 333 µM); MIC (Campylobacter jejuni [20]): 4 µg/mL (≈ 10.4 µM); MIC (Campylobacter jejuni [21]): 128 µg/mL (≈ 333 µM); MIC (Campylobacter jejuni [22]): 2 µg/mL (≈ 5.2 µM); MIC (Campylobacter jejuni [23]): 128 µg/mL (≈ 333 µM); MIC (Campylobacter jejuni [24]): 64 µg/mL (≈ 166 µM); MIC (Campylobacter jejuni [26]): 128 µg/mL (≈ 333 µM)
